In ChEMBL document CHEMBL4680209, “Design, synthesis, and evaluation of new 2-(quinoline-4-yloxy)acetamide-based antituberculosis agents” (Eur J Med Chem, 2020) one finds MIC and Ratio data, which are given here for six compounds.

Converted amounts (≈) assume the structure as drawn.

Assay [1] concerns Mycobacterium tuberculosis. Kind of assay: Inhibition of Mycobacterium tuberculosis QcrB T313A mutant assessed as reduction in bacterial growth by resazurin reduction microplate assay. Summed up:
(§1)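 REMA in Middlebrook 7H9 with 10% ADC and 5% DMSO. Compounds come from 2 mg/mL DMSO stocks as 10-point 2-fold serial dilutions, with a top concentration of 5–40 µg/mL set by solubility. MIC is the lowest concentration preventing resazurin blue-to-pink conversion. Three independent experiments; the modal or highest value is reported, in µM.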

In assay [2] the test system is Mycobacterium tuberculosis. Kind of assay: Inhibition of multidrug-resistant Mycobacterium tuberculosis PT12 clinical isolate QcrB assessed as reduction in bacterial growth by resazurin reduction microplate assay. Summed up: as §1
The subject of assay [3] is Mycobacterium tuberculosis. Kind of assay: Inhibition of multidrug-resistant Mycobacterium tuberculosis PT20 clinical isolate QcrB assessed as reduction in bacterial growth by resazurin reduction microplate assay. The procedure, abridged: as §1
For orientation: The colour change of resazurin is a common sign of viable cells or microbes.

Assay [4] relates to Mycobacterium tuberculosis. Kind of assay: Inhibition of multidrug-resistant Mycobacterium tuberculosis PT2 clinical isolate QcrB assessed as reduction in bacterial growth by resazurin reduction microplate assay. The procedure, abridged:
as §1

Assay [5] can be described thus: Ratio of MIC for inhibition of Mycobacterium tuberculosis QcrB T313A mutant to MIC for inhibition of Mycobacterium tuberculosis H37Rv ATCC 27294 QcrB assessed as reduction in bacterial growth.

In the case of `NNC(=O)c1ccncc1`, the MIC in assay [1] was found to be 2.3 µM (≈ 0.315 µg/mL); in assay [2], 72.9 µM (≈ 10 µg/mL); in assay [3], 146 µM (≈ 20 µg/mL).
For `CO[C@H]1/C=C/O[C@@]2(C)Oc3c(C)c(O)c4c(O)c(c(/C=N/N5CCN(C)CC5)c(O)c4c3C2=O)NC(=O)/C(C)=C\C=C\[C@H](C)[C@H](O)[C@@H](C)[C@@H](O)[C@@H](C)[C@H](OC(C)=O)[C@@H]1C`, the results for the MIC in assay [2], in assay [4] and in assay [3] were above 48.6 µM, above 48.6 µM and 12.2 µM (≈ 10 µg/mL), respectively.
In the case of `COc1ccc2nc(C)cc(OCC(=O)c3ccccc3)c2c1`, the MIC in assay [1] turned out to be 32.5 µM (≈ 9.99 µg/mL); in assay [2] it was 2 µM (≈ 0.615 µg/mL); in assay [4], 2 µM (≈ 0.615 µg/mL); in assay [3], 1 µM (≈ 0.307 µg/mL). Besides, the Ratio in assay [5] is above 4.
As to `COc1ccc2nc(C)cc(OCc3ccc(C(C)C)cc3)c2c1`, the MIC in assay [1] came out at 7.8 µM (≈ 2.51 µg/mL); in assay [2], 1 µM (≈ 0.321 µg/mL); in assay [4] it was 0.5 µM (≈ 0.161 µg/mL); in assay [3] it was 0.2 µM (≈ 0.0643 µg/mL). Moreover, in assay [5], the Ratio is above 4.
For `COc1ccc2nc(C)cc(OCC(=O)c3cccc(Cl)c3)c2c1` the same measures were 7.3 µM (≈ 2.5 µg/mL), 0.9 µM (≈ 0.308 µg/mL), 0.5 µM (≈ 0.171 µg/mL), 0.2 µM (≈ 0.0684 µg/mL) and above 4.
The matching figures for `COc1ccc2nc(C)cc(OCc3ccc(Cl)c(Cl)c3)c2c1`: 14.4 µM (≈ 5.01 µg/mL), 0.5 µM (≈ 0.174 µg/mL), 0.2 µM (≈ 0.0696 µg/mL), 0.2 µM (≈ 0.0696 µg/mL) and above 4.
